In ChEMBL document CHEMBL1142148, “Antibiotic susceptibility profile of bifidobacteria as affected by oxgall, acid, and hydrogen peroxide stress” (2007):
Converted amounts (≈) assume the structure as drawn.

What was measured:
Bifidobacterium animalis [1] = assay: Antimicrobial activity against Bifidobacterium animalis ATCC 27536; format: functional
Outline: (§1)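 Broth microdilution in MRS plus 0.05% L-cysteine-HCl. Mid-log culture adjusted to OD650 0.1, giving about 2.5 × 10^4 to 5.0 × 10^4 CFU/well, then added to twofold serial dilutions of agent. Plates incubated anaerobically at 37°C for 18 h and read at OD650. MIC is the lowest concentration matching the uninoculated blank OD, taken as the median of four repeats.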

Bifidobacterium bifidum [2] = assay: Antimicrobial activity against Bifidobacterium bifidum R0071; format: functional; outline: as §1
Bifidobacterium bifidum [3] = assay: Antimicrobial activity against Bifidobacterium bifidum ATCC 15696; format: functional; outline: as §1
Bifidobacterium bifidum [4] = assay: Antimicrobial activity against Bifidobacterium bifidum BB12; format: functional; outline: as §1
Bifidobacterium breve [5] = assay: Antimicrobial activity against Bifidobacterium breve ATCC 15700; format: functional; outline: as §1
[6] = Antimicrobial activity against Bifidobacterium infantis ATCC 15697; format: functional, Bifidobacterium longum subsp. infantis; conditions: Bifidobacterium longum; outline: as §1
Bifidobacterium longum [7] = assay: Antimicrobial activity against Bifidobacterium longum ATCC 15708; format: functional; outline: as §1
Bifidobacterium longum [8] = assay: Antimicrobial activity against Bifidobacterium longum R0175; format: functional; outline: as §1
Bifidobacterium longum [9] = assay: Antimicrobial activity against Bifidobacterium longum P/N 601377; format: functional; outline: as §1
[10] = test system: Bifidobacterium pseudolongum; assay: Antimicrobial activity against Bifidobacterium pseudolongum ATCC 25562; format: functional; outline: as §1
[11] = test system: Bifidobacterium thermophilum; assay: Antimicrobial activity against Bifidobacterium thermophilum ATCC 25866; format: functional; outline: as §1
Bifidobacterium breve [12] = assay: Antimicrobial activity against Bifidobacterium breve R0070; format: functional; outline: as §1
Bifidobacterium animalis [13] = assay: Antimicrobial activity against 60 min 1 M HCl-stressed Bifidobacterium animalis ATCC 27536 after 18 hrs; format: functional
Outline: (§2)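 Mid-log MRS culture pelleted and resuspended in MRS broth brought to pH 2.0 with 1 M HCl, held anaerobically at 37°C for 60 min, then subcultured in MRS (pH 6.5) for 24 h anaerobically before MIC testing by broth microdilution (as for unstressed cells). Table footnote gives 18 h anaerobic regrowth after the stress. MIC is the median of four repetitions.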

Bifidobacterium bifidum [14] = assay: Antimicrobial activity against 60 min 1 M HCl-stressed Bifidobacterium bifidum R0071 after 18 hrs; format: functional; outline: as §2
Bifidobacterium bifidum [15] = assay: Antimicrobial activity against 60 min 1 M HCl-stressed Bifidobacterium bifidum BB12 after 18 hrs; format: functional; outline: as §2
Bifidobacterium breve [16] = assay: Antimicrobial activity against 60 min 1 M HCl-stressed Bifidobacterium breve ATCC 15700 after 18 hrs; format: functional; outline: as §2
Bifidobacterium breve [17] = assay: Antimicrobial activity against 60 min 1 M HCl-stressed Bifidobacterium breve R0070 after 18 hrs; format: functional; outline: as §2
[18] = Antimicrobial activity against 60 min 1 M HCl-stressed Bifidobacterium infantis ATCC 15697 after 18 hrs; format: functional, Bifidobacterium longum subsp. infantis; conditions: Bifidobacterium longum; outline: as §2
Bifidobacterium longum [19] = assay: Antimicrobial activity against 60 min 1 M HCl-stressed Bifidobacterium longum ATCC 15707 after 18 hrs; format: functional; outline: as §2
Bifidobacterium longum [20] = assay: Antimicrobial activity against 60 min 1 M HCl-stressed Bifidobacterium longum R0175 after 18 hrs; format: functional; outline: as §2
Bifidobacterium longum [21] = assay: Antimicrobial activity against 60 min 1 M HCl-stressed Bifidobacterium longum P/N 601377 after 18 hrs; format: functional; outline: as §2
[22] = test system: Bifidobacterium pseudolongum; assay: Antimicrobial activity against 60 min 1 M HCl-stressed Bifidobacterium pseudolongum ATCC 25562 after 18 hrs; format: functional; outline: as §2
[23] = test system: Bifidobacterium thermophilum; assay: Antimicrobial activity against 60 min 1 M HCl-stressed Bifidobacterium thermophilum ATCC 25866 after 18 hrs; format: functional; outline: as §2
Bifidobacterium animalis [24] = assay: Antimicrobial activity against 90 mins oxgall-stressed Bifidobacterium animalis ATCC 27536 after 18 hrs; format: functional
Outline: (§3)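 Cells pelleted from mid-log MRS culture and resuspended in MRS (initial pH 6.5) with 0.3% (wt/vol) oxgall for 90 min anaerobically at 37°C. They were then regrown in MRS pH 6.5 for 24 h (footnote: 18 h) anaerobically and tested for MIC by the same broth microdilution assay. Median of four repetitions.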

Bifidobacterium bifidum [25] = assay: Antimicrobial activity against 90 mins oxgall-stressed Bifidobacterium bifidum R0071 after 18 hrs; format: functional; outline: as §3
Bifidobacterium bifidum [26] = assay: Antimicrobial activity against 90 mins oxgall-stressed Bifidobacterium bifidum ATCC 15696 after 18 hrs; format: functional; outline: as §3
Bifidobacterium bifidum [27] = assay: Antimicrobial activity against 90 mins oxgall-stressed Bifidobacterium bifidum BB12 after 18 hrs; format: functional; outline: as §3
Bifidobacterium breve [28] = assay: Antimicrobial activity against 90 mins oxgall-stressed Bifidobacterium breve ATCC 15700 after 18 hrs; format: functional; outline: as §3
Bifidobacterium breve [29] = assay: Antimicrobial activity against 90 mins oxgall-stressed Bifidobacterium breve R0070 after 18 hrs; format: functional; outline: as §3
[30] = Antimicrobial activity against 90 mins oxgall-stressed Bifidobacterium infantis ATCC 15697 after 18 hrs; format: functional, Bifidobacterium longum subsp. infantis; conditions: Bifidobacterium longum; outline: as §3
Bifidobacterium longum [31] = assay: Antimicrobial activity against 90 mins oxgall-stressed Bifidobacterium longum ATCC 15707 after 18 hrs; format: functional; outline: as §3
Bifidobacterium longum [32] = assay: Antimicrobial activity against 90 mins oxgall-stressed Bifidobacterium longum ATCC 15708 after 18 hrs; format: functional; outline: as §3
Bifidobacterium longum [33] = assay: Antimicrobial activity against Bifidobacterium longum ATCC 15707; format: functional; outline: as §1
Bifidobacterium longum [34] = assay: Antimicrobial activity against 90 mins oxgall-stressed Bifidobacterium longum R0175 after 18 hrs; format: functional; outline: as §3
Bifidobacterium longum [35] = assay: Antimicrobial activity against 90 mins oxgall-stressed Bifidobacterium longum P/N 601377 after 18 hrs; format: functional; outline: as §3
[36] = test system: Bifidobacterium pseudolongum; assay: Antimicrobial activity against 90 mins oxgall-stressed Bifidobacterium pseudolongum ATCC 25562 after 18 hrs; format: functional; outline: as §3
[37] = test system: Bifidobacterium thermophilum; assay: Antimicrobial activity against 90 mins oxgall-stressed Bifidobacterium thermophilum ATCC 25866 after 18 hrs; format: functional; outline: as §3
Bifidobacterium animalis [38] = assay: Antimicrobial activity against 90 mins hydrogen peroxide-stressed Bifidobacterium animalis ATCC 27536 after 18 hrs; format: functional
Outline: (§4)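 Stress applied for 90 min at 37°C under anaerobic conditions, using MRS (initial pH 6.5) containing H2O2 at each strain's own inhibitory concentration. The H2O2 level was set beforehand by microplate tolerance testing. Challenged cells were regrown in MRS for 24 h (footnote: 18 h) before MIC testing by broth microdilution. Median of four repetitions.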

Bifidobacterium bifidum [39] = assay: Antimicrobial activity against 90 mins hydrogen peroxide-stressed Bifidobacterium bifidum R0071 after 18 hrs; format: functional; outline: as §4
Bifidobacterium bifidum [40] = assay: Antimicrobial activity against 90 mins hydrogen peroxide-stressed Bifidobacterium bifidum BB12 after 18 hrs; format: functional; outline: as §4
Bifidobacterium breve [41] = assay: Antimicrobial activity against 90 mins hydrogen peroxide-stressed Bifidobacterium breve ATCC 15700 after 18 hrs; format: functional; outline: as §4
Bifidobacterium breve [42] = assay: Antimicrobial activity against 90 mins hydrogen peroxide-stressed Bifidobacterium breve R0070 after 18 hrs; format: functional; outline: as §4
Bifidobacterium longum [43] = assay: Antimicrobial activity against 90 mins hydrogen peroxide-stressed Bifidobacterium longum ATCC 15707 after 18 hrs; format: functional; outline: as §4
Bifidobacterium longum [44] = assay: Antimicrobial activity against 90 mins hydrogen peroxide-stressed Bifidobacterium longum ATCC 15708 after 18 hrs; format: functional; outline: as §4
Bifidobacterium longum [45] = assay: Antimicrobial activity against 90 mins hydrogen peroxide-stressed Bifidobacterium longum R0175 after 18 hrs; format: functional; outline: as §4
Bifidobacterium longum [46] = assay: Antimicrobial activity against 90 mins hydrogen peroxide-stressed Bifidobacterium longum P/N 601377 after 18 hrs; format: functional; outline: as §4
[47] = test system: Bifidobacterium thermophilum; assay: Antimicrobial activity against 90 mins hydrogen peroxide-stressed Bifidobacterium thermophilum ATCC 25866 after 18 hrs; format: functional; outline: as §4

MIC (Bifidobacterium animalis [1]): 250 µg/mL (≈ 430 µM)
MIC (Bifidobacterium bifidum [2]): 250 µg/mL (≈ 430 µM)
MIC (Bifidobacterium bifidum [3]): 250 µg/mL (≈ 430 µM)
MIC (Bifidobacterium bifidum [4]): 250 µg/mL (≈ 430 µM)
MIC (Bifidobacterium breve [5]): 250 µg/mL (≈ 430 µM)
MIC [6]: 250 µg/mL (≈ 430 µM)
MIC (Bifidobacterium longum [7]): 250 µg/mL (≈ 430 µM)
MIC (Bifidobacterium longum [8]): 62.5 µg/mL (≈ 107 µM)
MIC (Bifidobacterium longum [9]): 125 µg/mL (≈ 215 µM)
MIC [10]: 250 µg/mL (≈ 430 µM)
MIC [11]: 250 µg/mL (≈ 430 µM)
MIC (Bifidobacterium breve [12]): 15.6 µg/mL (≈ 26.8 µM)
MIC (Bifidobacterium animalis [13]): 125 µg/mL (≈ 215 µM)
MIC (Bifidobacterium bifidum [14]): 250 µg/mL (≈ 430 µM)
MIC (Bifidobacterium bifidum [15]): 125 µg/mL (≈ 215 µM)
MIC (Bifidobacterium breve [16]): 125 µg/mL (≈ 215 µM)
MIC (Bifidobacterium breve [17]): 125 µg/mL (≈ 215 µM)
MIC [18]: 250 µg/mL (≈ 430 µM)
MIC (Bifidobacterium longum [19]): 250 µg/mL (≈ 430 µM)
MIC (Bifidobacterium longum [20]): 31.2 µg/mL (≈ 53.6 µM)
MIC (Bifidobacterium longum [21]): 62.5 µg/mL (≈ 107 µM)
MIC [22]: 250 µg/mL (≈ 430 µM)
MIC [23]: 250 µg/mL (≈ 430 µM)
MIC (Bifidobacterium animalis [24]): 125 µg/mL (≈ 215 µM)
MIC (Bifidobacterium bifidum [25]): 125 µg/mL (≈ 215 µM)
MIC (Bifidobacterium bifidum [26]): 1.9 µg/mL (≈ 3.27 µM)
MIC (Bifidobacterium bifidum [27]): 500 µg/mL (≈ 860 µM)
MIC (Bifidobacterium breve [28]): 250 µg/mL (≈ 430 µM)
MIC (Bifidobacterium breve [29]): 125 µg/mL (≈ 215 µM)
MIC [30]: 250 µg/mL (≈ 430 µM)
MIC (Bifidobacterium longum [31]): 62.5 µg/mL (≈ 107 µM)
MIC (Bifidobacterium longum [32]): 250 µg/mL (≈ 430 µM)
MIC (Bifidobacterium longum [33]): 250 µg/mL (≈ 430 µM)
MIC (Bifidobacterium longum [34]): 125 µg/mL (≈ 215 µM)
MIC (Bifidobacterium longum [35]): 125 µg/mL (≈ 215 µM)
MIC [36]: 250 µg/mL (≈ 430 µM)
MIC [37]: 250 µg/mL (≈ 430 µM)
MIC (Bifidobacterium animalis [38]): 250 µg/mL (≈ 430 µM)
MIC (Bifidobacterium bifidum [39]): 250 µg/mL (≈ 430 µM)
MIC (Bifidobacterium bifidum [40]): 250 µg/mL (≈ 430 µM)
MIC (Bifidobacterium breve [41]): 500 µg/mL (≈ 860 µM)
MIC (Bifidobacterium breve [42]): 250 µg/mL (≈ 430 µM)
MIC (Bifidobacterium longum [43]): 62.5 µg/mL (≈ 107 µM)
MIC (Bifidobacterium longum [44]): 500 µg/mL (≈ 860 µM)
MIC (Bifidobacterium longum [45]): 250 µg/mL (≈ 430 µM)
MIC (Bifidobacterium longum [46]): 125 µg/mL (≈ 215 µM)
MIC [47]: 500 µg/mL (≈ 860 µM)
SMILES: CN[C@@H]1[C@H](O[C@H]2[C@H](O[C@H]3[C@H](O)[C@@H](O)[C@H](N=C(N)N)[C@@H](O)[C@@H]3N=C(N)N)O[C@@H](C)[C@]2(O)C=O)O[C@@H](CO)[C@H](O)[C@H]1O [STREPTOMYCIN]
